IC50 and inhibition data for 21 compounds are collected here from ChEMBL document CHEMBL1123403, “Pyrazolo[4,5-c]quinolines. 2. Synthesis and specific inhibition of benzodiazepine receptor binding” (J Med Chem, 1986).

In assay [1] the target is GABA-A receptor; anion channel. Nature of the assay: Inhibitory concentration against [3H]flunitrazepam binding to Benzodiazepine receptor in bovine brain membranes. In kind it is cell membranes. The method in brief:
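Membranes were made by homogenizing in ice-cold 0.32 M sucrose with protease inhibitors, spinning at 48000g, and osmotically shocking in 50 mM Tris-HCl. Membranes (0.4-0.5 mg protein, Lowry) were incubated with 1.0 nM [3H]flunitrazepam in 50 mM Tris-HCl at 0 °C for 90 min, then filtered and counted by scintillation. Nonspecific binding was defined with 10 μM diazepam. IC50 came from log-probit analysis of 4-6 concentrations, each in triplicate.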

The target in assay [2] is GABA-A receptor; anion channel (Bos taurus) (UniProt P10063+P08220+P20237+P08219+P10064+P22300). Nature of the assay: Inhibition of specific [3H]flunitrazepam binding to Benzodiazepine receptor in bovine brain membranes at 34 uM. In kind it is cell membranes.

As usually defined, the IC50 is the concentration needed to halve the response being measured. A lower IC50 goes with inhibition by little substance. As a reminder, the inhibition is the share of the control response that was lost under treatment. `Cc1nn(-c2ccc(Cl)cc2)c2c1c(=O)n(C)c1ccccc21` came in with an IC50 in assay [1] of 2.7 µM. Moreover, in assay [2], the inhibition came out at 78%.
`Cc1cccc(-n2nc(C)c3c(N4CCN(C)CC4)nc4ccccc4c32)c1` returned an inhibition in assay [2] of 44%.
As for `COc1nc2ccccc2c2c1c(C)nn2-c1cccc(Cl)c1`, the inhibition in assay [2] was found to be 18%.
Compound `Cc1cccc(-n2nc(C)c3c(O)nc4ccccc4c32)c1` registered an IC50 in assay [1] of 9 µM. In addition, the inhibition in assay [2] was determined as 97%.
In turn, `Cc1[nH]nc2c1c(=O)[nH]c1ccccc12` came in with an inhibition in assay [2] of 47%.
The same measure, in the same setting: with `Cc1nn(-c2ccccc2)c2c1c(N1CCN(C)CC1)nc1ccccc12` the figure was 41%; with `Cc1nn(-c2cccc(Cl)c2)c2c1c(Cl)nc1ccccc12`, 21%.
Compound `Cc1nn(-c2cccc(Cl)c2)c2c1c(O)nc1ccccc12` registered an IC50 in assay [1] of 4.4 µM. Also, the inhibition in assay [2] was determined as 94%.
In assay [2], `Cc1nn(-c2ccc(Cl)cc2)c2c1c(N1CCN(C)CC1)nc1ccccc12` returned an inhibition of 23%.
With `Cc1cccc(-n2nc(C)c3c(=O)n(C)c4ccccc4c32)c1`, the IC50 in assay [1] amounted to 0.26 µM. In assay [2], this compound displayed an inhibition of 95%.
For `Cc1nn(-c2ccccc2)c2c1c(N1CCOCC1)nc1ccccc12`, the inhibition in assay [2] was determined as 8%.
`Cc1nn(-c2cccc(Cl)c2)c2c1c(=O)n(C)c1ccccc21` had an IC50 in assay [1] of 1 µM. The compound also registered an inhibition in assay [2] of 96%.
The matching figures for `Cc1nn(-c2ccccc2)c2c1c(=O)n(C)c1ccccc21`: 3.4 µM and 85%.
`Cc1cccc(-n2nc(C)c3c(N4CCOCC4)nc4ccccc4c32)c1` showed an inhibition in assay [2] of 7%.
In assay [2], `Cc1ccc(-n2nc(C)c3c(O)nc4ccccc4c32)cc1` returned an inhibition of 65%.
Same read-out and setting: the same measure for `Cc1cccc(-n2nc(C)c3c(Cl)nc4ccccc4c32)c1`: 21%; for `Cc1nn(-c2cccc(Cl)c2)c2c1c(N1CCN(C)CC1)nc1ccccc12`: 49%.
As to `Cc1nn(-c2ccc(Cl)cc2)c2c1c(O)nc1ccccc12`, the IC50 in assay [1] turned out to be 22 µM. This compound also registered an inhibition in assay [2] of 70%.
In assay [2], `Cc1nn(-c2ccccc2)c2c1c(O)nc1ccccc12` registered an inhibition of 62%.
`Cc1ccc(-n2nc(C)c3c(=O)n(C)c4ccccc4c32)cc1`: the inhibition in assay [2] is 63%.
`Cc1nn(-c2cccc(Cl)c2)c2c1c(N1CCOCC1)nc1ccccc12` returned an inhibition in assay [2] of 24%.
